Laboratory results: ChEMBL document CHEMBL2202976, “Structure requirements for anaerobe processing of azo compounds: implications for prodrug design” (Bioorg Med Chem Lett, 2012)

Assays:
Assay type in all cases: ADME; call rule not given here
[1] = Prodrug conversion assessed as Clostridium perfringens azoreductase-mediated prednisolone formation by HPLC analysis
[2] = Prodrug conversion assessed as Clostridium perfringens azoreductase-mediated disproportionation to parent amine by HPLC analysis
[3] = Drug metabolism assessed as Clostridium perfringens azoreductase-mediated reduction within 4 hrs by HPLC analysis
[4] = Drug metabolism assessed as Clostridium perfringens azoreductase-mediated reoxidation of hydrazine intermediate to parent azo compound by LCMS analysis
How it was run: (§1)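 Azo substrate incubated in Clostridium perfringens culture. Samples taken at 0 h and 6 h and analysed by LCMS, resolving parent azo isomer peaks from the hydrazine intermediate peak.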

[5] = Drug metabolism assessed as Clostridium perfringens azoreductase-mediated hydrazine intermediate formation by LCMS analysis; how it was run: as §1
[6] = Drug metabolism assessed as Clostridium perfringens azoreductase-mediated reoxidation of hydrazine intermediate to parent azo compound at 6 hrs by LCMS analysis; how it was run: as §1
[7] = Drug metabolism assessed as Clostridium perfringens-mediated hydrazine intermediate formation at 6 hrs by LCMS analysis; how it was run: as §1
azoreductase = test: Drug metabolism assessed as Clostridium perfringens azoreductase-mediated reduction at 6 hrs by HPLC analysis; conditions: read-out: Drug metabolism
How it was run: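 Azo substrates incubated with Clostridium perfringens culture and sampled over time to 6 h. Parent loss and product formation followed by reverse-phase HPLC with PDA UV detection, with the azo chromophore absorbing at 300–400 nm.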

[8] = Drug metabolism assessed as Clostridium perfringens azoreductase-mediated dihydroquinolone derivative formation by HPLC analysis

For O=C(O)CCc1ccccc1/N=N/c1ccc(C(=O)NCC(=O)O)cc1, the Drug metabolism [1] was “Not Active”.
For O=[N+]([O-])c1ccc(/N=N/c2ccc(O)cc2)cc1, the Drug metabolism [2] was “Active” and the Drug metabolism [3] was “Active”.
For O=C(O)c1ccc(/N=N/c2ccc(O)cc2)cc1, the Drug metabolism [2] was “Active” and the Drug metabolism [3] was “Active”.
In the case of N#Cc1ccc(/N=N/c2ccc(O)cc2)cc1, the Drug metabolism [2] is reported as “Active” and the Drug metabolism [3] is reported as “Active”.
With O=C(O)c1cccc(/N=N/c2ccccc2)c1 the Drug metabolism [4] was “Active” and the Drug metabolism [5] was “Active”.
For Brc1ccc(/N=N/c2ccccc2)cc1, the Drug metabolism [4] was “Active” and the Drug metabolism [5] was “Active”.
For N#Cc1ccc(/N=N/c2ccccc2)cc1, the Drug metabolism [4] was “Active” and the Drug metabolism [5] was “Active”.
In the case of FC(F)(F)c1ccc(/N=N/c2ccccc2)cc1, the Drug metabolism [4] is reported as “Not Active”, the Drug metabolism [2] is reported as “Active” and the Drug metabolism [5] is reported as “Active”.
For C[C@]12C=CC(=O)C=C1CC[C@@H]1[C@@H]2[C@@H](O)C[C@@]2(C)[C@H]1CC[C@]2(O)C(=O)COC(=O)CCc1ccccc1/N=N/c1ccc(C(=O)O)cc1, the Drug metabolism [6] was “Active”, the Drug metabolism [7] was “Active” and the metabolised at 6 h (azoreductase) was 55%. The Drug metabolism [8] was “Not Active” and the Drug metabolism [1] was “Not Active”.
In the case of O=C(O)CCc1ccccc1/N=N/c1ccc(C(=O)O)cc1, the Drug metabolism [1] is reported as “Not Active”.
For O=C(O)c1ccc(/N=N/c2ccccc2)cc1, the Drug metabolism [4] was “Active” and the Drug metabolism [5] was “Active”.
For Oc1ccc(/N=N/c2ccc(Br)cc2)cc1, the Drug metabolism [2] was “Active” and the Drug metabolism [3] was “Active”.
For CN(C)c1ccc(/N=N/c2ccccc2C(=O)O)cc1, the Drug metabolism [2] was “Active” and the Drug metabolism [3] was “Active”.
With CN(C)c1ccc(/N=N/c2ccccc2)cc1 [DIMETHYL YELLOW] the Drug metabolism [2] was “Active” and the Drug metabolism [3] was “Active”.
